In brackets after ≈: the same amount, converted by molar mass.
How the values were obtained:
Staphylococcus aureus [1] = assay: Bactericidal activity against Staphylococcus aureus ATCC 29213 incubated for 24 hrs followed by re-plating on nutrient agar and measured after overnight incubation by two fold serial dilution method; type: functional; conditions: ATCC 29213, 24 h
Method in brief: (§1)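 After the MIC read, 100 µl from every tube without visible growth was spread on nutrient agar lacking compound. Plates were incubated overnight at 28 ± 1 °C. MBC was taken as the lowest concentration killing >99.9% of the initial population, seen as no growth on agar.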

Escherichia coli [2] = assay: Antibacterial activity against Escherichia coli ATCC 35150 after 24 hrs by two fold serial dilution method; type: functional; conditions: ATCC 35150, 24 h
Method in brief: (§2)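 Broth two-fold serial dilution per CLSI, in nutrient broth. Inoculum from 24 h cultures at 28 ± 1 °C, adjusted in saline to 1×10^7-2×10^7 cfu/mL, then diluted to 1×10^5-2×10^5 cfu/mL. Test range 256 down to 0.50 µM and lower. Tubes held 24 h at 28 ± 1 °C. MIC read visually. Enrofloxacin and norfloxacin served as standards.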

Escherichia coli [3] = assay: Bactericidal activity against Escherichia coli ATCC 35150 incubated for 24 hrs followed by re-plating on nutrient agar and measured after overnight incubation by two fold serial dilution method; type: functional; conditions: ATCC 35150, 24 h; method in brief: as §1
Streptococcus agalactiae [4] = assay: Bactericidal activity against Streptococcus agalactiae WB1445 incubated for 24 hrs followed by re-plating on nutrient agar and measured after overnight incubation by two fold serial dilution method; type: functional; conditions: WB1445, 24 h; method in brief: as §1
Staphylococcus aureus [5] = assay: Antibacterial activity against Staphylococcus aureus ATCC 29213 after 24 hrs by two fold serial dilution method; type: functional; conditions: ATCC 29213, 24 h; method in brief: as §2
[6] = target: T1, Enoyl-(Acyl-carrier-protein) reductase II (Streptococcus agalactiae serotype V (strain ATCC BAA-611 / 2603 V/R), UniProt Q8E1K8); assay: Inhibition of Streptococcus agalactiae WB1445 FabK in presence of t-O-NAC and NADH up to 1 min by spectrophotometric analysis
T1 sequence (Q8E1K8 whole entry): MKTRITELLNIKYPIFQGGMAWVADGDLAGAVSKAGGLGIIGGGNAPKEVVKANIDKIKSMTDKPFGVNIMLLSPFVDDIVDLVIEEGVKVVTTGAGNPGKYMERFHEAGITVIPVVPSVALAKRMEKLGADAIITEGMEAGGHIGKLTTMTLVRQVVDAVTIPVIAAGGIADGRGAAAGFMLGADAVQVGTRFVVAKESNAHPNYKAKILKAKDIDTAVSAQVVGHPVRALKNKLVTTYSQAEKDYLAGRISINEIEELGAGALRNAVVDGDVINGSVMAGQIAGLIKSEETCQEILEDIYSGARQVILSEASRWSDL
Method in brief: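 Recombinant His-tagged FabK (20 µL of 150 µg/mL stock) was assayed in 100 µL of 0.1 M ADA-DTT, pH 6.5, against compounds at 128-1 µM, with 10 µL of 4 mM t-O-NAC. Addition of 20 µL of 2 mM NADH started the reaction. Absorbance at 340 nm was read for 1 min. IC50 was estimated from dose-response curves.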

Flavobacterium columnare [7] = assay: Bactericidal activity against Flavobacterium columnare FC-G1 incubated for 24 hrs followed by re-plating on nutrient agar and measured after overnight incubation by two fold serial dilution method; type: functional; conditions: FC-G1, 24 h; method in brief: as §1
[8] = Inhibition of Escherichia coli ATCC 35150 FabI in presence of t-O-NAC and NADH up to 1 min by spectrophotometric analysis
Method in brief: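 Recombinant His-tagged FabI, expressed in E. coli BL21(DE3) and purified on Ni-NTA, was used at 20 µL of 100 µg/mL stock in 0.1 M PBS-DTT. Compounds were tested at 128-1 µM with 10 µL of 4 mM t-O-NAC, and 20 µL of 2 mM NADH started the reaction. NADH oxidation was followed at 340 nm for 1 min. IC50 came from dose-response plots.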

Flavobacterium columnare [9] = assay: Antibacterial activity against Flavobacterium columnare FC-G1 after 24 hrs by two fold serial dilution method; type: functional; conditions: FC-G1, 24 h; method in brief: as §2
Streptococcus agalactiae [10] = assay: Antibacterial activity against Streptococcus agalactiae WB1445 after 24 hrs by two fold serial dilution method; type: functional; conditions: WB1445, 24 h; method in brief: as §2

Row | MIC (Escherichia coli [2]) [µM] | MIC (Staphylococcus aureus [5]) [µM] | IC50 [6] [nM] | IC50 [8] [nM] | MIC (Flavobacterium columnare [9]) [µM] | MIC (Streptococcus agalactiae [10]) [µM] | Structure (SMILES) | MBC (Staphylococcus aureus [1]) [µM] | MBC (Escherichia coli [3]) [µM] | MBC (Streptococcus agalactiae [4]) [µM] | MBC (Flavobacterium columnare [7]) [µM]
1 | 8 (≈ 2.61 µg/mL) | 64 (≈ 20.9 µg/mL) | 3440 | 1200 | 16 (≈ 5.22 µg/mL) | 128 (≈ 41.8 µg/mL) | Cc1nccn1CCCCCCOc1ccc2ccc(=O)oc2c1 | 256 (≈ 83.6 µg/mL) | 64 (≈ 20.9 µg/mL) | 256 (≈ 83.6 µg/mL) | 32 (≈ 10.4 µg/mL)
2 | – | – | – | – | > 256 | > 256 | O=c1ccc2ccc(OCCCCCCCCN3CCNCC3)cc2o1 | – | – | > 256 | > 256
3 | – | – | – | – | > 256 | > 256 | O=c1ccc2ccc(OCCCCCCCCN3CCCCC3)cc2o1 | – | – | > 256 | > 256
4 | – | – | – | – | > 256 | > 256 | NCCCCCCCCOc1ccc2ccc(=O)oc2c1 | – | – | > 256 | > 256
5 | > 256 | 32 (≈ 11.4 µg/mL) | – | – | 16 (≈ 5.69 µg/mL) | 32 (≈ 11.4 µg/mL) | Cc1cc(=O)oc2cc(OCCCCCCCCn3cncn3)ccc12 | 256 (≈ 91 µg/mL) | > 256 | 64 (≈ 22.7 µg/mL) | 64 (≈ 22.7 µg/mL)
6 | 16 (≈ 4.32 µg/mL) | > 256 | – | – | > 256 | > 256 | Cc1cn(CCOc2ccc3ccc(=O)oc3c2)cn1 | > 256 | 64 (≈ 17.3 µg/mL) | > 256 | > 256
7 | 16 (≈ 4.77 µg/mL) | > 256 | – | – | > 256 | > 256 | Cc1cn(CCCCOc2ccc3ccc(=O)oc3c2)cn1 | > 256 | 32 (≈ 9.55 µg/mL) | > 256 | > 256
8 | > 256 | > 256 | – | – | > 256 | > 256 | O=c1ccc2ccc(OCCCCCCBr)cc2o1 | > 256 | > 256 | > 256 | > 256
9 | > 256 | 32 (≈ 11.6 µg/mL) | – | – | 32 (≈ 11.6 µg/mL) | 32 (≈ 11.6 µg/mL) | O=c1ccc2ccc(OCCCCCCn3cnc4ccccc43)cc2o1 | 256 (≈ 92.8 µg/mL) | > 256 | 128 (≈ 46.4 µg/mL) | 128 (≈ 46.4 µg/mL)
10 | > 256 | 32 (≈ 12.9 µg/mL) | – | – | 16 (≈ 6.47 µg/mL) | 32 (≈ 12.9 µg/mL) | Cc1cc(=O)oc2cc(OCCCCCCCCn3cnc4ccccc43)ccc12 | 256 (≈ 104 µg/mL) | > 256 | 64 (≈ 25.9 µg/mL) | 64 (≈ 25.9 µg/mL)
11 | 8 (≈ 2.68 µg/mL) | 32 (≈ 10.7 µg/mL) | – | – | > 256 | > 256 | O=c1ccc2ccc(OCCCCn3cnc4ccccc43)cc2o1 | 256 (≈ 85.6 µg/mL) | 64 (≈ 21.4 µg/mL) | > 256 | > 256
12 | > 256 | 64 (≈ 23.6 µg/mL) | – | – | 4 (≈ 1.47 µg/mL) | 16 (≈ 5.9 µg/mL) | Cc1cc(=O)oc2cc(OCCCCCCCCn3ccnc3C)ccc12 | 256 (≈ 94.3 µg/mL) | > 256 | 16 (≈ 5.9 µg/mL) | 8 (≈ 2.95 µg/mL)
13 | > 256 | > 256 | – | – | > 256 | > 256 | O=c1ccc2ccc(OCCBr)cc2o1 | > 256 | > 256 | > 256 | > 256
14 | 128 (≈ 36.4 µg/mL) | 64 (≈ 18.2 µg/mL) | – | – | > 256 | > 256 | O=c1ccc2ccc(OCCCCn3ccnc3)cc2o1 | 256 (≈ 72.8 µg/mL) | 256 (≈ 72.8 µg/mL) | > 256 | > 256
15 | – | – | – | – | > 256 | > 256 | O=c1ccc2ccc(OCCCCCCCCn3cccn3)cc2o1 | – | – | > 256 | > 256
16 | > 256 | 64 (≈ 22.7 µg/mL) | – | – | 4 (≈ 1.42 µg/mL) | 8 (≈ 2.84 µg/mL) | Cc1cc(=O)oc2cc(OCCCCCCCCn3ccnc3)ccc12 | 256 (≈ 90.7 µg/mL) | > 256 | 16 (≈ 5.67 µg/mL) | 16 (≈ 5.67 µg/mL)

— ChEMBL document CHEMBL4251599, “Synthesis and biological evaluation of coumarin derivatives containing imidazole skeleton as potential antibacterial agents” (Eur J Med Chem, 2018)
